The results in this text go back to ChEMBL document CHEMBL1130129, “Immunologically specific activation of a cephalosporin derivative of mitomycin C by monoclonal antibody beta-lactamase conjugates” (J Med Chem, 1997).

The target of experiment [1] is Beta-lactamase (Enterobacter cloacae) (UniProt P05364). Kind of experiment: Determination of kinetic constant (Kcat) for hydrolysis by beta-lactamase from Enterobacter cloacae P99. In outline:
(§1)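 Purified E. cloacae β-lactamase (0.1 µg/mL) added to prodrug in PBS pH 7.2 containing 12.5 µg/mL bovine serum albumin, 23 °C; β-lactam hydrolysis followed by loss of absorbance at 260 nm. Initial velocities taken from linear portions of absorbance-time plots and used to derive kinetic constants.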

Experiment [2] in a line: Ratio of kinetic constants for hydrolysis by beta-lactamase from Enterobacter cloacae P99 (kcat/Km). Set-up: unit not given here. In a few lines: as §1

Sequence of Beta-lactamase (Enterobacter cloacae) (P05364 21-381 limits assumed): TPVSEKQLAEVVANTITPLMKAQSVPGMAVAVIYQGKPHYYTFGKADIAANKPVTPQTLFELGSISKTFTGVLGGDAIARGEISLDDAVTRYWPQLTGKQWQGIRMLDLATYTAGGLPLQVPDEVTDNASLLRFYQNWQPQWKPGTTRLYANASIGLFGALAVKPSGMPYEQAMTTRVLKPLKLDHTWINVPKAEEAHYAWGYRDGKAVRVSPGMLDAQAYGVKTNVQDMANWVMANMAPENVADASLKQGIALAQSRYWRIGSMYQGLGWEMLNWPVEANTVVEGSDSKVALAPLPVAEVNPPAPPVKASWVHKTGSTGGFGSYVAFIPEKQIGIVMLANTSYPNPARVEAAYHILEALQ

Compound `CO[C@@]12[C@H](COC(N)=O)C3=C(C(=O)C(C)=C(NCC4=C(C(=O)O)N5C(=O)[C@@H](NC(=O)Cc6ccccc6)[C@H]5SC4)C3=O)N1C[C@@H]1N[C@@H]12` gave a k cat in experiment [1] of 476 s⁻¹. Further, the Ratio in experiment [2] came out at 9.7.
On the same counts, the results for `CO[C@@]12[C@H](COC(N)=O)C3=C(C(=O)C(C)=C(NCC4=C(C(=O)O)N5C(=O)[C@@H](NC(=O)CCCC(=O)O)[C@H]5SC4)C3=O)N1C[C@@H]1N[C@@H]12` are 248 s⁻¹ and 2.1.
The matching figures for `O=C(O)CCCC(=O)N[C@@H]1C(=O)N2C(C(=O)O)=C(COC(=O)Nc3ccc(N(CCCl)CCCl)cc3)CS[C@H]12`: 337 s⁻¹ and 7.8.
`O=C(Cc1ccccc1)N[C@@H]1C(=O)N2C(C(=O)O)=C(COC(=O)Nc3ccc(N(CCCl)CCCl)cc3)CS[C@H]12` had a k cat in experiment [1] of 119 s⁻¹. Also, in experiment [2], the Ratio came to 17.
As for `COc1cccc2c1C(=O)c1c(O)c3c(c(O)c1C2=O)C[C@@](O)(C(=O)CO)C[C@@H]3OC1CC(NC(=O)OCC2=C(C(=O)O)N3C(=O)[C@@H](NC(=O)CCCC(=O)O)[C@H]3SC2)C(O)C(C)O1` (some centres undefined), the Ratio in experiment [2] was determined as 2.5.
